Results collected from several papers.
Compare with care: the assays were run in different laboratories.
Cell line: NCI-H460
Observed: cell growth or viability

SMILES | test | setting | quantity | value
CCCCCCCCCCCCCCCCCCOc1ccc(CC(=O)OCC[N+]2(C)CCOCC2)cc1 | SRB | 10 µM | inhibition | 0.33%
O=C(CSc1nc2ccccc2s1)N/N=C/c1ccc(OCC(=O)Nc2ccc(Br)cc2)cc1 | MTS | 72 h | IC50 | 14 µM
N#Cc1ccc(-c2cc(COc3cc(=O)oc4ccccc34)on2)cc1 | MTS | 72 h | IC50 | > 100 µM
COc1ccc(NC(=O)NCc2cn(Cc3ccccc3C)nn2)cc1 | CCK-8 | 50 µM, 72 h | viability | 106%
CCCCCCCCCCCCCCCCCCOc1ccccc1CC(=O)OCC[N+]1(C)CCOCC1 | SRB | 10 µM | inhibition | 30.8%
COc1ccc(NC(=O)Nc2cccc(-c3cn(Cc4ccc(Br)cc4)nn3)c2)cc1 | CCK-8 | 50 µM, 72 h | viability | 106%
CCCCCCCCCCCCCCCCCCOc1cccc(CC(=O)OCC[N+]2(C)CCCCC2)c1 | SRB | 10 µM | inhibition | 0.88%
O=c1cc(OCc2cc(-c3ccccc3)no2)c2ccccc2o1 | MTS | 72 h | IC50 | > 100 µM
CCCCCCCCCCCCCCCCCCOc1ccc(CC(=O)OCC[N+]2(C)CCCC2)cc1 | SRB | 10 µM | inhibition | 0.31%
O=c1cc(OCc2cc(-c3ccc(C(F)(F)F)cc3)no2)c2ccccc2o1 | MTS | 72 h | IC50 | > 100 µM
CCCCCCCCCCCCCCCCCCOc1ccccc1CC(=O)OCC[N+]1(C)CCCC1 | SRB | 10 µM | inhibition | 72.5%
O=C(CSc1nc2ccccc2s1)N/N=C/c1ccc(OCC(=O)Nc2cccc(Br)c2)cc1 | MTS | 72 h | IC50 | 32.1 µM
CCCCCCCCCCCCCCCCCCOc1ccc(CC(=O)OCCC[N+](C)(C)C)cc1 | SRB | 10 µM | inhibition | 26.7%
COc1ccc(NC(=O)NCc2cn(Cc3ccc(Br)cc3)nn2)cc1 | CCK-8 | 50 µM, 72 h | viability | 77.1%
COc1cc([C@@H]2c3cc4c(cc3[C@@H](O[C@@H]3O[C@@H]5CO[C@@H](C)O[C@H]5[C@H](O)[C@H]3O)[C@H]3COC(=O)[C@H]23)OCO4)cc(OC)c1O | MTS | 72 h | IC50 | 0.69 µM
C[C@H](Nc1ccc2c(c1)OCCn1cc(N3C(=O)OC[C@H]3C(F)F)nc1-2)C(N)=O | ATP luminescence | 5 days | EC50 | 2.9 µM
COc1ccc(NC(=O)NCc2cn(Cc3ccc(Cl)cc3)nn2)cc1 | CCK-8 | 50 µM, 72 h | viability | 91.8%
CCCCCCCCCCCCCCCCCCOc1ccccc1CC(=O)OCC[N+](CC)(CC)CC | SRB | 10 µM | inhibition | 65.4%
O=C(Nc1ccc(Cl)cc1)Nc1cccc(-c2cn(Cc3cccc(Br)c3)nn2)c1 | CCK-8 | 50 µM, 72 h | viability | 88.2%
FC(F)(F)c1cc(OCc2cc(-c3ccc(Cl)cc3Cl)no2)c2ccccc2n1 | MTS | 72 h | IC50 | > 100 µM
COc1ccc(NC(=O)NCc2cn(Cc3ccc(C)cc3)nn2)cc1 | CCK-8 | 50 µM, 72 h | viability | 95.5%
O=c1cc(OCc2cc(-c3ccccn3)no2)c2ccccc2o1 | MTS | 72 h | IC50 | > 100 µM
COc1ccc(NC(=O)Nc2cccc(-c3cn(Cc4ccc(C)cc4)nn3)c2)cc1 | CCK-8 | 50 µM, 72 h | viability | 102%
O=c1cc(OCc2cc(-c3ccc(Cl)cc3Cl)no2)c2ccccc2o1 | MTS | 72 h | IC50 | > 100 µM
COc1ccc(NC(=O)Nc2cccc(-c3cn(Cc4cccc(Cl)c4)nn3)c2)cc1 | CCK-8 | 50 µM, 72 h | viability | 105%
c1ccc(-c2cc(CNc3cccc4cccnc34)on2)nc1 | MTS | 72 h | IC50 | > 100 µM
CCCCCCCCCCCCCCCCCCOc1ccccc1CC(=O)OCCC[N+](C)(C)C | SRB | 10 µM | inhibition | 19.9%
